Data: ChEMBL document CHEMBL4732082, “Development of novel benzimidazole-derived neddylation inhibitors for suppressing tumor growth invitro and invivo” (Eur J Med Chem, 2021)
The source made the active and inactive calls. The rule behind the calls is not given here.

What was measured:
[1] = Cytotoxicity against human […] cells incubated for 48 hrs by CCK-8 assay; format: cell-based
Method in brief: (§1)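 Cells from ATCC, passaged six times, grown in DMEM with 10% FBS and penicillin/streptomycin at 37 °C under 5% CO2. Seeded at 2500 cells/well, cultured overnight, treated 48 h, viability read by CCK-8. Run in triplicate; values are the mean of three experiments.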

[2] = tested on: A549; assay: Induction of cellular senescence in human A549 cells at 10 uM by SA-beta-gal-staining based assay; format: functional, cell-based
[3] = tested on: A549; assay: Induction of apoptosis in human A549 cells assessed as late apoptotic cells at 40 uM after 48 hrs by Annexin V-FITC/PI double staining based flow cytometric analysis (reference value: 4.62%); format: functional
[4] = tested on: A549; assay: Antiproliferative activity against human A549 cells incubated for 48 hrs by CCK-8 assay; format: functional, cell-based; settings: A549, 48 h; method in brief: as §1
[5] = tested on: A549; assay: Induction of apoptosis in human A549 cells assessed as necrotic cells at 10 uM after 48 hrs by Annexin V-FITC/PI double staining based flow cytometric analysis (reference value: 1.57%); format: functional
[6] = tested on: A549; assay: Induction of apoptosis in human A549 cells assessed as necrotic cells at 40 uM after 48 hrs by Annexin V-FITC/PI double staining based flow cytometric analysis (reference value: 1.57%); format: functional
[7] = target: T1, NEDD8-activating enzyme E1 regulatory subunit (Homo sapiens) (UniProt Q13564); assay: Inhibition of NAE (unknown origin)-mediated neddylation assessed as suppression of cullin1-Nedd8 adduct formation at 25 uM preincubated for 10 mins followed by ATP addition and measured after 30 mins by immunoblot analysis relative to control; settings: time 40.0 min
T1 sequence (whole entry): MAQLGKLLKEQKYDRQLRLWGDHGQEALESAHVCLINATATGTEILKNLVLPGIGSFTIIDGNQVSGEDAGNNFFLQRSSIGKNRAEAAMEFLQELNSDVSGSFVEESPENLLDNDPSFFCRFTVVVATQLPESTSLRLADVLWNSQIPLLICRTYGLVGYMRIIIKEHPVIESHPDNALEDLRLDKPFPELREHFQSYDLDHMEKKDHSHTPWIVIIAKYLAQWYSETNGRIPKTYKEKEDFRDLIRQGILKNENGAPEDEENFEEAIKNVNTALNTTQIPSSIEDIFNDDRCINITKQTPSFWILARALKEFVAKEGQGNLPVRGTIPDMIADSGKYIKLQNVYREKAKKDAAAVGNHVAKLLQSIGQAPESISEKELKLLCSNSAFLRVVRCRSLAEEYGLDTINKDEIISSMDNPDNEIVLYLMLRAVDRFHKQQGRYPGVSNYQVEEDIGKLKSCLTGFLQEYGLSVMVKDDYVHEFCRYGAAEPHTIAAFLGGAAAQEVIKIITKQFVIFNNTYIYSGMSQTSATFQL

[8] = tested on: A549; assay: Antitumor activity against human A549 cells xenografted in nude mouse assessed as inhibition of tumor growth at 60 mg/kg, po qd for 5 days on and 2 days off dosing and measured after 24 days post-treatment; format: functional, organism-based; settings: time 24.0 day
Method in brief: (§2)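 Female nude mice were inoculated subcutaneously with 2×10^6 A549 cells in 0.1 mL PBS. At tumor volume 70–100 mm³, mice were randomized into 5 groups of 6. Dosing was ip or oral gavage, once daily on a 5-days-on/2-days-off schedule, with 10% 2-hydroxypropyl-β-cyclodextrin/water as vehicle control. Body weight and tumor volume were measured every two days; tumors were weighed at sacrifice. Significance by two-tailed Student's t-test.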

[9] = target: T1, NEDD8-activating enzyme E1 regulatory subunit (Homo sapiens); assay: Inhibition of NAE-mediated neddylation in human A549 cells assessed as suppression of cullin4a-Nedd8 adduct formation at 12.5 to 25 uM measured after 6 to 12 hrs by Western blot analysis; format: cell-based; settings: dose 12.5-25 µM, time 6-12 hrs
Method in brief: (§3)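 A549 cells were treated 6 or 12 h with graded concentrations (4.5–75 μM) against a 0.1% DMSO control. Cells were washed in cold PBS, lysed in RIPA on ice and cleared by centrifugation, and protein was normalized. Cullin-Nedd8 was resolved on non-reducing SDS-PAGE and Wee1/p27 under reducing conditions, then detected by Western blot.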

[10] = tested on: A549; assay: Induction of apoptosis in human A549 cells assessed as necrotic cells at 20 uM after 48 hrs by Annexin V-FITC/PI double staining based flow cytometric analysis (reference value: 1.57%); format: functional
[11] = tested on: A549; assay: Induction of apoptosis in human A549 cells assessed as early apoptotic cells at 10 uM after 48 hrs by Annexin V-FITC/PI double staining based flow cytometric analysis (reference value: 2.04%); format: functional
[12] = tested on: A549; assay: Induction of apoptosis in human A549 cells assessed as live cells at 10 uM after 48 hrs by Annexin V-FITC/PI double staining based flow cytometric analysis (reference value: 91.8%); format: functional
[13] = target: T1, NEDD8-activating enzyme E1 regulatory subunit (Homo sapiens); assay: Inhibition of NAE-mediated UBE2M neddylation in human A549 cells at 12.5 to 25 uM measured after 6 to 12 hrs by Western blot analysis; format: cell-based; settings: dose 12.5-25 µM, time 6-12 hrs; method in brief: as §3
[14] = tested on: A549; assay: Induction of apoptosis in human A549 cells assessed as late apoptotic cells at 20 uM after 48 hrs by Annexin V-FITC/PI double staining based flow cytometric analysis (reference value: 4.62%); format: functional
[15] = tested on: A549; assay: Antiproliferative activity against human A549 cells assessed as inhibition of cell proliferation at 100 uM incubated for 48 hrs by CCK-8 assay relative to control; format: functional; set-up: scale not given: the % may be the effect or the level left; method in brief: as §1
[16] = tested on: A549; assay: Induction of apoptosis in human A549 cells assessed as late apoptotic cells at 10 uM after 48 hrs by Annexin V-FITC/PI double staining based flow cytometric analysis (reference value: 4.62%); format: functional
[17] = tested on: A549; assay: Induction of apoptosis in human A549 cells assessed as live cells at 20 uM after 48 hrs by Annexin V-FITC/PI double staining based flow cytometric analysis (reference value: 91.8%); format: functional
[18] = tested on: NCI-H1299; assay: Antiproliferative activity against human H1299 cells incubated for 48 hrs by CCK-8 assay; format: functional, cell-based; settings: NCI-H1299, 48 h; method in brief: as §1
[19] = tested on: A549; assay: Induction of apoptosis in human A549 cells assessed as early apoptotic cells at 40 uM after 48 hrs by Annexin V-FITC/PI double staining based flow cytometric analysis (reference value: 2.04%); format: functional
[20] = tested on: A549; assay: Induction of apoptosis in human A549 cells assessed as increase in PARP cleavage at 12.5 uM by Western blot analysis; format: functional, cell-based
[21] = tested on: A549; assay: Antitumor activity against human A549 cells xenografted in nude mouse assessed as decrease in tumor volume at 30 mg/kg, ip qd for 5 days on and 2 days off dosing and measured after 24 days post-treatment; format: functional, organism-based; settings: time 24.0 day; method in brief: as §2
[22] = target: T1, NEDD8-activating enzyme E1 regulatory subunit (Homo sapiens); assay: Inhibition of NAE-mediated neddylation in human A549 cells assessed as suppression of cullin5-Nedd8 adduct formation at 12.5 to 25 uM measured after 6 to 12 hrs by Western blot analysis; format: cell-based; settings: dose 12.5-25 µM, time 6-12 hrs; method in brief: as §3
[23] = target: T1, NEDD8-activating enzyme E1 regulatory subunit (Homo sapiens); assay: Inhibition of NAE-mediated neddylation in human A549 cells assessed as suppression of cullin2-Nedd8 adduct formation at 12.5 to 25 uM measured after 6 to 12 hrs by Western blot analysis; format: cell-based; settings: dose 12.5-25 µM, time 6-12 hrs; method in brief: as §3
[24] = tested on: A549; assay: Antitumor activity against human A549 cells xenografted in nude mouse assessed as decrease in tumor weight at 30 mg/kg, ip qd for 5 days on and 2 days off dosing and measured after 24 days post-treatment; format: functional, organism-based; settings: time 24.0 day; method in brief: as §2

Q: Which IC50 [1] does the source give for CCOc1nc2cccc(C(=O)NCCc3ccc(Cl)cc3Cl)c2n1Cc1ccc(-c2ccccc2-c2nnn[nH]2)cc1 here?
A: 76.1 µM

Q: What about the Activity [2] of the same compound?
A: Active

Q: And the Activity [3]?
A: 3.71%

Q: What about the IC50 [4] of the same compound?
A: 20.4 µM

Q: And the Activity [5]?
A: 1.57%

Q: What about the Activity [6] of the same compound?
A: 1.02%

Q: And the inhibition [7]?
A: 86.4%

Q: And the Activity [8]?
A: Active

Q: What about the inhibition [9] of the same compound?
A: Active

Q: And the Activity [10]?
A: 1.91%

Q: What about the Activity [11] of the same compound?
A: 2.04%

Q: What about the Activity [12] of the same compound?
A: 91.8%

Q: What about the inhibition [13] of the same compound?
A: Active

Q: What about the Activity [14] of the same compound?
A: 7.03%

Q: And the Activity [15]?
A: 83.9%

Q: And the Activity [16]?
A: 4.62%

Q: What about the Activity [17] of the same compound?
A: 72.6%

Q: What about the IC50 [18] of the same compound?
A: 21.8 µM

Q: And the Activity [19]?
A: 32.1%

Q: And the Activity [20]?
A: Active

Q: And the Activity [21]?
A: Active

Q: What about the inhibition [22] of the same compound?
A: Active

Q: And the inhibition [23]?
A: Active

Q: And the Activity [24]?
A: Active
